As a reminder, the IC50 is the midpoint of a concentration-inhibition curve.

IC50 data for six molecules are collected here from BindingDB's records for doi:10.1016/j.ejmech.2010.04.038 (B.V. Patel Pharmaceutical Education and Research …, 2010).

Transcription factor Jun, sequence (P05412 whole entry): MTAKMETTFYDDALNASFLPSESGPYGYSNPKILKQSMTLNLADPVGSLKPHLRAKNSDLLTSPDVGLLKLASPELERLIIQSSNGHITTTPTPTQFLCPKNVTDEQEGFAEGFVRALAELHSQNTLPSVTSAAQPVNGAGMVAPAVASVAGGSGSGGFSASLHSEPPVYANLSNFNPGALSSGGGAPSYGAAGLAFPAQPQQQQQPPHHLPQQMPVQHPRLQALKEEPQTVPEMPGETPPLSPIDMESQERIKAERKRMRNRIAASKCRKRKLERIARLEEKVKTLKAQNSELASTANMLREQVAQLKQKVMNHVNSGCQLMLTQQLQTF

The assay concerns the target Transcription factor Jun (Homo sapiens, UniProt P05412). Description: Inhibition of AP1 expressed in HEK293 cells assessed as inhibition of PMA-induced transcriptional activation treated 24 hrs before PMA challenge by luciferase reporter gene assay. In outline: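 Six-point dose response […] and rising in ½-log steps, screened as in the primary reporter assay. IC50 calculated from the dose-response data.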
On the technique in general: In a reporter assay the amount or activity of a reporter protein is the signal.
With `O=c1c2ccccc2nc(-c2sc(Nc3ccc(Cl)cc3)nc2-c2ccccc2)n1-c1ccc(Cl)cc1` [3-(4-Chloro-phenyl)-2-[2-(4-chloro-phenylamino)-4-phenyl-thiazol-5-yl]-3H-quinazolin-4-one], the IC50 is 4.3 µM.

Consider `CNc1nc(C)c(-c2nc3ccccc3c(=O)n2-c2ccc(Cl)cc2)s1` [3-(4-Chloro-phenyl)-2-(4-methyl-2-methylamino-thiazol-5-yl)-3H-quinazolin-4-one], for which the IC50 was found to be 3 µM.

As for `CCOC(=O)Nc1nc(C)c(-c2nc3ccccc3c(=O)n2-c2ccc(Cl)cc2)s1` [{5-[3-(4-Chloro-phenyl)-4-oxo-3,4-dihydro-quinazolin-2-yl]-4-methyl-thiazol-2-yl}-carbamic acid ethyl ester], the 50% inhibitory concentration (IC50) is 10 µM. Then `CNc1nc(-c2ccccc2)c(-c2nc3ccccc3c(=O)n2-c2ccc(Cl)cc2)s1` [3-(4-Chloro-phenyl)-2-(2-methylamino-4-phenyl-thiazol-5-yl)-3H-quinazolin-4-one], with greater than 500 µM; and `COc1ccc(-n2c(-c3sc(Nc4ccc(Cl)cc4)nc3-c3ccccc3)nc3ccccc3c2=O)cc1` [2-[2-(4-Chloro-phenylamino)-4-phenyl-thiazol-5-yl]-3-(4-methoxy-phenyl)-3H quinazolin-4-one], with 14 µM. Consider `CCOC(=O)Nc1nc(-c2ccccc2)c(-c2nc3ccccc3c(=O)n2-c2ccccc2)s1` [[5-(4-Oxo-3-phenyl-3,4-dihydro-quinazolin-2-yl)-4-phenylthiazol-2-yl]-carbamic acid ethyl ester], for which the IC50 worked out at 5.7 µM.
